Screens deposited in PubChem by The Scripps Research Institute Molecular Screening Center.
proCasp3 act – activates human procaspase-3. hit rate 0.11% among 330,000. recombinant procaspase-3 D3A, Ac-DEVD-pNA absorbance 405 nm. activation, % at 8.5 µM. P42574;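 active = activation above the mean of all tested compounds plus 3 SD, cut at about 21% in these data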
Target sequence (P42574 whole entry D9A/D28A/D175A): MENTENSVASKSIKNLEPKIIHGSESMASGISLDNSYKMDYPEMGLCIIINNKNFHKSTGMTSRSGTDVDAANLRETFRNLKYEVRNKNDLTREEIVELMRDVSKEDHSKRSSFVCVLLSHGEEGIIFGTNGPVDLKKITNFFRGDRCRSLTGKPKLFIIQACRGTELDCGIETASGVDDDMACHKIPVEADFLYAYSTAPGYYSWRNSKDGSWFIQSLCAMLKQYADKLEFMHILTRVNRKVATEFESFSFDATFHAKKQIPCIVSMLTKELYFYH
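Evaluation: percent activation relative to control range; Material: Procaspase-3 D3A mutant, all three cleavage aspartates alanine; Compound: single dose, 8.5 µM nominal compound, 0.8% DMSO; Replication: one well per compound; Signal: absorbance at 405 nm, 0 and 120 min; Schedule: 1 h preincubation plus 2 h reaction at 25 °C.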
proCasp7 act – activates human procaspase-7, counter-screen for procaspase-3 activators. P55210. recombinant procaspase-7, Ac-DEVD-pNA absorbance 405 nm; D23A/D198A/D206A triple mutant, cannot self-cleave; scale: DMSO 0, 5 µM enzyme 100. activation, % at 8.5 µM. hit rate 0.093% among 330,000. AID 463210;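 active = percent activation above the screen-wide mean plus 3 SD, cut at about 25% in these data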
Target sequence (P55210 whole entry D23A/D198A/D206A): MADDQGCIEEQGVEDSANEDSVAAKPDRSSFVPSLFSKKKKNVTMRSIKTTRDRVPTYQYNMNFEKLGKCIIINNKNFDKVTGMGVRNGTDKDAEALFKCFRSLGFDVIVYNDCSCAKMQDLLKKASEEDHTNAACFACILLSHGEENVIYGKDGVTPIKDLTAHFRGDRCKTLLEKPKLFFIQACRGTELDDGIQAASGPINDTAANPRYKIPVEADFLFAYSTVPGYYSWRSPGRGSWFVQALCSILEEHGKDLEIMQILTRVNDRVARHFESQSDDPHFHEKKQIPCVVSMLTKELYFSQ
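Material: Procaspase-7 triple mutant (PC-7 D3A) | Quantity: 2 µM procaspase-7 mutant as dispensed | Reagent: DEVD-pNA substrate | Times: 1 h preincubation, 2 h reaction | Technique: 405 nm absorbance of p-nitroaniline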
LYPLA1 inh – counter-screen for PME1 inhibitors: inhibitors of human LYPLA1 | hit rate 0.16% among 320,000 | recombinant LYPLA1, FP-Rh probe fluorescence polarization | O75608 | AID 2174 | inhibition, % at 5.9 µM;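 active = inhibition above the mean of all tested compounds plus 3 SD, set per campaign, cut at about 14% in these data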;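 also: inhibitors block serine hydrolase probe labeling of LYPLA1 so polarization falls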
PREPL inh – human PREPL enzyme inhibition; recombinant PREPL, fluorescence polarization activity-based probe; inhibition, % at 5.96 µM; Q4J6C6; hit rate 0.68% among 320,000
LYPLA2 inh – counter-screen for PME1 inhibitors: inhibitors of human LYPLA2 | inhibition, % at 5.9 µM | recombinant LYPLA2, FP-Rh probe fluorescence polarization | O95372 | hit rate 0.38% among 320,000;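 active = inhibition above the screen-wide mean plus 3 SD, limit set per campaign, cut at about 26% in these data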
PREPL confirm – human PREPL inhibition, confirmation. hit rate 67% among 2,000. inhibition, % at 5.96 µM. shares compounds with PREPL inh. recombinant PREPL, fluorescence polarization activity probe
Hits are given with their value; 0 = inactive; - = no result given. The list is not random: actives were taken first. Their share in the collection is about 1%. Rule as the data show it, unless noted: active = inhibition above about 43%; inactive = the rest.

SMILES	proCasp3 act	proCasp7 act	LYPLA1 inh	PREPL inh	LYPLA2 inh	PREPL confirm
CC1=C(C(=O)Nc2cc(C(=O)N3CCN(c4cccc(C)c4C)CC3)ccc2C)SCCO1	0	0	0	0	0	-
Cc1ccc(C(=O)N2CCN(c3ccc(NC(=O)c4cccnc4)cc3)CC2)cc1	0	0	0	0	0	-
CCc1cc(=O)oc2c(C)c(OC(C)C(=O)NC3CC(C)(C)NC(C)(C)C3)ccc12 (stereo not given)	0	0	0	49	0	0
O=C1NC(Cc2c[nH]c3ccccc23)C(=O)N1Cc1ccc(CN2C(=O)NC(Cc3c[nH]c4ccccc34)C2=O)cc1 (stereo not given)	0	0	0	76	0	57
O=C(N/N=C/c1cccnc1)c1cc2c(ccc3ccccc32)o1	0	0	0	0	0	-
CCn1c(CNC(=O)c2ccc(Cl)cc2)nnc1SCC(=O)NC1=NCCS1	0	0	0	0	0	-
O=S1(=O)C=C(Sc2nc3cc(Cl)ccc3o2)c2ccccc21	0	0	0	0	0	-
O=C(NCCNc1ccc2ccccc2c1)c1cccn2c(=O)c3sccc3nc12	0	0	0	51	0	0
c1coc(CNc2nc(N3CCCCC3)nc3ccccc23)c1	0	0	0	0	0	-
CC(C)N(C(=O)[C@H]1CC(CC(=O)NCCN2CCOCC2)C(=O)N2CCc3c([nH]c4ccccc34)[C@]12C)C(C)C (stereo not given in full)	0	0	-	0	-	-
CCC(=O)c1ccc(OC(=O)N2CCOCC2)cc1	0	0	0	0	0	-
COc1ccc(NS(=O)(=O)c2ccc(N/N=C(\C)c3ccncc3)c([N+](=O)[O-])c2)cc1	0	0	0	58	0	49
COc1ccccc1N(CC(=O)N/N=C/c1ccc(OCC(=O)NCc2ccco2)cc1)S(=O)(=O)c1ccc(C)cc1	0	0	0	0	0	-
CNC(=S)N1N=C(c2ccc(OC)cc2)CC1c1ccc(N(C)C)cc1 (stereo not given)	0	0	0	56	0	60
C[C@@H]1O[C@@H](Oc2c(-c3cc(O)c(O)c(O)c3)oc3cc(O)cc(O)c3c2=O)[C@H](O)[C@H](O)[C@H]1O	0	0	0	48	0	0
O=C(COC(=O)c1cccc(C(=O)OCC(=O)NC2CCCCC2)n1)NC1CCCCC1	0	0	0	0	0	-
CC(C)[C@H](CN1CCC[C@H]1CN1C(N)=NC[C@@H]1Cc1ccccc1)N1C[C@@H](Cc2ccccc2)N(CCc2ccc(Cl)c(Cl)c2)C1=N	0	0	-	53	-	53
Cc1nn(-c2ccccc2)c(N)c1N=Nc1ccccc1	0	0	0	0	0	-
O=S(=O)(c1ccccc1)N(Cc1ccc(Cl)cc1)c1ccncc1	0	0	0	0	0	-
Cc1ccc(NC(=O)Cn2c(=O)c(C)nc3ccccc32)cc1	0	0	0	0	0	-
C=CCC[C@@H](Cc1ccc(F)cc1)C(=O)OC[C@H]1CCCN1C(=O)[C@@H](CC=C)CC(=O)N[C@H](CO)Cc1ccccc1	0	0	-	0	-	-
C[C@H](CO)N1C[C@H](C)[C@@H](CN(C)S(=O)(=O)c2cccs2)Oc2c(NC(=O)Cc3ccccc3)cccc2C1=O	0	0	-	43	-	0
CCN(CC)C(=O)c1cn(C)c2ccc(S(=O)(=O)N(CC)CC)cc2c1=O	0	0	0	0	0	-
COc1cc2[nH]c3c(N4CCN(c5ccccn5)CC4)ncnc3c2cc1OC	0	0	0	69	0	69
COc1cc2c(C#N)c(N3CCN(c4ccccc4OC)CC3)nc(N)c2c(N)n1	0	0	0	49	0	46
SMILES	proCasp3 act	proCasp7 act	LYPLA1 inh	PREPL inh	LYPLA2 inh	PREPL confirm
COc1ccc(/C=C/c2cc[n+](C(=O)Cc3ccccc3)cc2)cc1	0	0	0	45	0	0
c1ccc(N2CCN(c3nc(NCc4ccco4)c4ccccc4n3)CC2)cc1	0	0	0	56	0	56
CCOC(=O)N1CCN(C(=O)C2CCN(S(=O)(=O)N(CC)CC)CC2)CC1	0	0	0	0	0	-
O=C(Nc1ccccc1)c1ccccc1NC(=O)c1ccccc1C(=O)O	0	0	0	0	0	-
O=C(C[C@@H]1C/C=C\C[C@H](Cc2ccc(F)cc2)C(=O)OC[C@H]2CCCN2C1=O)N[C@H](CO)Cc1ccccc1	0	0	-	46	-	0
O=c1cc(-c2cccnc2)oc2c1ccc1ccccc12	0	0	0	0	0	-
CCOC(=O)N1CCN(c2nc3ccc(C(=O)c4ccccc4)cc3n3cnnc23)CC1	0	0	0	61	0	0
Cc1cc(C)c(OCC(=O)N(C)CC(=O)Nc2ccc(N3CCOCC3)cc2)c(C)c1	0	0	0	0	0	-
O=C1c2ccccc2NC(c2cnc3ccccc3n2)N1O (stereo not given)	0	0	0	0	0	-
CCOc1ccccc1O[C@H](c1ccccc1)[C@H]1CNCCO1	0	0	0	44	0	0
Clc1ccc2nc(-c3ccccn3)c(Nc3ccc4c(c3)OCO4)n2c1	0	0	0	67	0	54
O=c1oc(-c2ccc(O)c(O)c2)cc2cccc(O)c12	0	0	-	67	-	0
CCOc1ccccc1NC(=O)C(=O)/C=C(\O)c1cc(OC)ccc1OC	0	0	0	0	0	-
Cc1ccc(Nc2nc(NCc3ccco3)c3ccccc3n2)cc1	0	0	0	57	0	45
COc1ccc(S(=O)(=O)N2CCCN(S(=O)(=O)c3ccc(OC)cc3C)CC2)c(C)c1	0	0	0	0	0	-
CN1CCN(CCCNC(=O)c2ccc3c(c2)N(Cc2ccc(F)cc2)CCS3)CC1	0	0	0	44	0	0
CN(CC(=O)Nc1ccccc1Cl)C(=O)c1cccc(S(=O)(=O)N2CCN(Cc3ccccc3)CC2)c1	0	0	0	67	0	70
COc1cc(/C=N/NC(=O)c2ccc(Cn3cc([N+](=O)[O-])cn3)o2)cc(Br)c1O	0	0	0	0	0	-
COc1ccc2[nH]c3c(N4CCc5ccccc5C4)ncnc3c2c1	0	0	0	60	0	56
CNC(=O)COC(=O)c1nc(-n2nc(C)cc2C)ccc1Cl	0	0	0	0	0	-
N#Cc1cc([N+](=O)[O-])ccc1N1CCN(c2ccccc2O)CC1	0	0	0	53	0	48
Brc1ccc(C=Nc2ccc(Nc3ccccc3)cc2)s1	0	0	0	99	0	0
CN(C)/C=N/c1c(C#N)cnn1C	0	0	0	0	0	-
O=C(c1ccc(CSc2nc3ccncc3[nH]2)cc1)N1CCCCCC1	0	0	0	0	0	-
O=[N+]([O-])c1ccc(N2CCN(Cc3cccc([N+](=O)[O-])c3)CC2)cc1	0	0	0	45	0	44
CCN(C(=O)CN1CCN(S(=O)(=O)c2cc(Cl)ccc2Cl)CC1)c1c(N)n(Cc2ccccc2)c(=O)[nH]c1=O	0	0	0	64	0	61
